Results published in ChEMBL document CHEMBL3244344, “Nucleoside conjugates as potential antitumor agents. 2. Synthesis and biological activity of 1-(beta-D-arabinofuranosyl)cytosine conjugates of prednisolone and prednisone” (J Med Chem, 1979).

Key:
L1210 [1] = assay: Antitumor activity against mouse L1210 cells allografted in C3D2F1/J mouse assessed as increase in life span at 27 mg/kg, ip qd administered for 5 days relative to control; assay type: functional; details: 120 h, route intraperitoneal
L1210 [2] = assay: Cytotoxicity against mouse L1210 cells assessed as growth inhibition measured at 72 hrs by trypan blue exclusion assay; assay type: functional; details: L1210, 72 h, read-out: ED50 (the source's name)
Method in brief: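 L1210 mouse lymphoid leukemia cells seeded at 2–3 × 10⁵ cells/mL in RPMI 1640 + 10% fetal calf serum with compound (from Me2SO stock, final Me2SO 0.5%, compound 100 μM or lower). Viable cells counted by 0.05% Trypan blue exclusion in a hemocytometer at 24, 48, 72 h. Treated/untreated density ratio. ED50 at 72 h interpolated from response curves of three separate experiments.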

L1210 [3] = assay: Antitumor activity against mouse L1210 cells allografted in C3D2F1/J mouse assessed as median survival time at 27 mg/kg, ip qd administered for 5 days (reference value: 10 days); assay type: functional; details: route intraperitoneal
Mus musculus [4] = assay: Toxicity in C3D2F1/J mouse allografted with mouse L1210 cells assessed as body weight change at 27 mg/kg, ip qd administered for 5 days measured on day 8 (reference value: 1.81 +/- 0.79 g); assay type: organism-based; set-up: dose 27 mg/kg, route intraperitoneal; details: in vivo, 120 h
L1210 [5] = assay: Antitumor activity against mouse L1210 cells allografted in C3D2F1/J mouse assessed as increase in life span at 25 mg/kg, ip qd administered for 5 days relative to control; assay type: functional; details: 120 h, route intraperitoneal
L1210 [6] = assay: Antitumor activity against mouse L1210 cells allografted in C3D2F1/J mouse assessed as increase in life span at 100 mg/kg, ip qd administered for 5 days relative to control; assay type: functional; details: 120 h, route intraperitoneal
[7] = Metabolic stability in baboon plasma assessed as remaining compound level at 5 umol at 37 degC after 24 hrs by UV analysis; assay type: ADME, cell-free; details: papio anubis, read-out: Stability
Method in brief: (§1)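 5 μmol conjugate in 0.5 mL fresh baboon plasma, incubated at 37 °C for 24 h. Intact conjugate and products were separated by paper chromatography with authentic markers.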

[8] = Drug degradation in baboon plasma at 5 umol at 37 degC after 24 hrs by UV analysis; assay type: ADME, cell-free; details: papio anubis, read-out: Drug degradation; method in brief: as §1
L1210 [9] = assay: Antitumor activity against mouse L1210 cells allografted in C3D2F1/J mouse assessed as median survival time at 25 mg/kg, ip qd administered for 5 days (reference value: 9 days); assay type: functional; details: route intraperitoneal
Mus musculus [10] = assay: Toxicity in C3D2F1/J mouse allografted with mouse L1210 cells assessed as body weight change at 100 mg/kg, ip qd administered for 5 days measured on day 8 (reference value: 1.81 +/- 0.79 g); assay type: organism-based; set-up: dose 100 mg/kg, route intraperitoneal; details: in vivo, 120 h
Mus musculus [11] = assay: Toxicity in C3D2F1/J mouse allografted with mouse L1210 cells assessed as body weight change at 25 mg/kg, ip qd administered for 5 days measured on day 8 (reference value: 1.81 +/- 0.79 g); assay type: organism-based; set-up: dose 25 mg/kg, route intraperitoneal; details: in vivo, 120 h
Mus musculus [12] = assay: Toxicity in C3D2F1/J mouse allografted with mouse L1210 cells assessed as body weight change at 50 mg/kg, ip qd administered for 5 days measured on day 8 (reference value: 1.81 +/- 0.79 g); assay type: organism-based; set-up: dose 50 mg/kg, route intraperitoneal; details: in vivo, 120 h
[13] = Drug degradation assessed as compound hydrolysis at 5 umol at pH 4.8 at 25 degC after 24 hrs by UV analysis in presence of wheat germ acid phosphatase; assay type: physicochemical; details: read-out: Drug degradation
Method in brief: (§2)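 5 μmol conjugate in NaOAc buffer (pH 4.8) with 3 mg crude wheat germ acid phosphatase, 0.5 mL total, held at 25 °C for 24 h. Products were separated by paper chromatography against authentic markers.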

L1210 [14] = assay: Antitumor activity against mouse L1210 cells allografted in C3D2F1/J mouse assessed as median survival time at 50 mg/kg, ip qd administered for 5 days (reference value: 9 days); assay type: functional; details: route intraperitoneal
L1210 [15] = assay: Antitumor activity against mouse L1210 cells allografted in C3D2F1/J mouse assessed as increase in life span at 75 mg/kg, ip qd administered for 5 days relative to control; assay type: functional; details: 120 h, route intraperitoneal
L1210 [16] = assay: Antitumor activity against mouse L1210 cells allografted in C3D2F1/J mouse assessed as median survival time at 100 mg/kg, ip qd administered for 5 days (reference value: 9 days); assay type: functional; details: route intraperitoneal
[17] = Hydrolytic stability of the compound assessed as remaining compound level at 5 umol at pH 4.8 at 25 degC after 24 hrs by UV analysis in presence of wheat germ acid phosphatase; assay type: physicochemical; details: read-out: Stability; method in brief: as §2
Mus musculus [18] = assay: Toxicity in C3D2F1/J mouse allografted with mouse L1210 cells assessed as body weight change at 75 mg/kg, ip qd administered for 5 days measured on day 8 (reference value: 1.81 +/- 0.79 g); assay type: organism-based; set-up: dose 75 mg/kg, route intraperitoneal; details: in vivo, 120 h
[19] = Drug degradation assessed as steroid formation at 5 umol at pH 9 after 24 hrs by UV analysis in presence of Crotalus adamanteus 5'-nucleotidase; assay type: physicochemical; details: buffer, pH 9, 24 h
Method in brief: (§3)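 Crude Crotalus adamanteus venom: 5 μmol conjugate in Tris-HCl buffer (pH 8.8) with 2.5 mg venom, 0.5 mL total, incubated 37 °C for 24 h. Products were resolved by paper chromatography alongside authentic markers.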

[20] = Drug degradation assessed as ara-C formation at 5 umol at pH 9 after 24 hrs by UV analysis in presence of Crotalus adamanteus 5'-nucleotidase; assay type: physicochemical; details: buffer, pH 9, 24 h; method in brief: as §3
[21] = Hydrolytic stability of the compound at 5 umol at pH 8 at 25 degC after 24 hrs by UV analysis in presence of bacterial alkaline phosphatase; assay type: physicochemical; details: isolated protein, pH 8, 24 h
Method in brief: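 5 μmol conjugate in Tris-HCl (pH 8.0) with bacterial alkaline phosphatase suspension, 0.5 mL total, incubated at 25 °C for 24 h. Paper chromatography against authentic markers.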

L1210 [22] = assay: Antitumor activity against mouse L1210 cells allografted in C3D2F1/J mouse assessed as median survival time at 75 mg/kg, ip qd administered for 5 days (reference value: 9 days); assay type: functional; details: route intraperitoneal
L1210 [23] = assay: Antitumor activity against mouse L1210 cells allografted in C3D2F1/J mouse assessed as increase in life span at 50 mg/kg, ip qd administered for 5 days relative to control; assay type: functional; details: 120 h, route intraperitoneal

C[C@]12C=CC(=O)C=C1CC[C@@H]1[C@@H]2[C@@H](O)C[C@@]2(C)[C@H]1CC[C@]2(O)C(=O)CO [PREDNISOLONE]
ILS at 27 mg/kg (L1210 [1]): -5% | EC50 (L1210 [2]): 100000 nM | MST (L1210 [3]): 9.5 days | Activity (Mus musculus [4]): -0.85 g

C[C@]12C=CC(=O)C=C1CC[C@@H]1[C@@H]2C(=O)C[C@@]2(C)[C@H]1CC[C@]2(O)C(=O)CO[P+]([O-])(O)OC[C@H]1O[C@@H](n2ccc(N)nc2=O)[C@@H](O)[C@@H]1O (some centres undefined)
ILS at 25 mg/kg (L1210 [5]): 61.1% | ILS at 100 mg/kg (L1210 [6]): 11.1% | remaining at 24 h, 5 umol [7]: 74% | EC50 (L1210 [2]): 500 nM | metabolised at 24 h, 5 umol [8]: 15% | MST (L1210 [9]): 14.5 days | Activity (Mus musculus [10]): -1.5 g | Activity (Mus musculus [11]): -0.14 g | Activity (Mus musculus [12]): -0.3 g | metabolised at 24 h, 5 umol [13]: 88% | MST (L1210 [14]): 18 days | ILS at 75 mg/kg (L1210 [15]): 55.6% | MST (L1210 [16]): 10 days | remaining at 24 h, 5 umol [17]: 7% | Activity (Mus musculus [18]): -0.75 g | Drug degradation [19]: 50% | Drug degradation [20]: 50% | Stability [21]: Stable | MST (L1210 [22]): 14 days | ILS at 50 mg/kg (L1210 [23]): 100%

C[C@]12C=CC(=O)C=C1CC[C@@H]1[C@@H]2[C@@H](O)C[C@@]2(C)[C@H]1CC[C@]2(O)C(=O)CO[P+]([O-])(O)OC[C@H]1O[C@@H](n2ccc(N)nc2=O)[C@@H](O)[C@@H]1O (some centres undefined)
ILS at 25 mg/kg (L1210 [5]): 72.7% | ILS at 100 mg/kg (L1210 [6]): 16.7% | remaining at 24 h, 5 umol [7]: 44% | EC50 (L1210 [2]): 50 nM | metabolised at 24 h, 5 umol [8]: 39% | MST (L1210 [9]): 15.5 days | Activity (Mus musculus [10]): -1.5 g | Activity (Mus musculus [11]): -0.07 g | Activity (Mus musculus [12]): -0.28 g | metabolised at 24 h, 5 umol [13]: 86% | MST (L1210 [14]): 17 days | ILS at 75 mg/kg (L1210 [15]): 77.8% | MST (L1210 [16]): 10.5 days | remaining at 24 h, 5 umol [17]: 8% | Activity (Mus musculus [18]): -0.71 g | Drug degradation [19]: 50% | Drug degradation [20]: 50% | Stability [21]: Stable | MST (L1210 [22]): 16 days | ILS at 50 mg/kg (L1210 [23]): 88.9%
